ChEMBL document CHEMBL5058577, “EUbOPEN Chemogenomics Library 2 (Multiplex)” (2022)

System: HEK-293T
Test: Multiplex assay against HEK293T
Assay type: toxicity, cell-based
Conditions: human
Method in brief: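 Per cents of healthy-nucleus cells form the tubulin, mitochondrial-mass and membrane-permeability phenotype values. Live cells were stained at seeding with Hoechst33342, BioTracker Green Microtubule Cytoskeleton Dye, MitoTracker Red and Annexin V Alexa Fluor 680. After compound addition they were imaged on a CQ1 microscope at 37°C and 5% CO2, and CellPathfinder machine-learning gating split them into Hoechst high-intensity objects or normal cells, normal cells into healthy, pyknosed or fragmented nuclei, and pyknosed cells into mitotic or apoptotic.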

[1] = 12 h, 1 µM, compound concentration 1 uM, replicate 1
[2] = 12 h, 1 µM, compound concentration 1 uM, replicate 2
[3] = 12 h, 10 µM, compound concentration 10 uM, replicate 1
[4] = 12 h, 10 µM, compound concentration 10 uM, replicate 2
[5] = 24 h, 1 µM, compound concentration 1 uM, replicate 1
[6] = 24 h, 1 µM, compound concentration 1 uM, replicate 2
[7] = 24 h, 10 µM, compound concentration 10 uM, replicate 1
[8] = 24 h, 10 µM, compound concentration 10 uM, replicate 2
[9] = 48 h, 1 µM, compound concentration 1 uM, replicate 1
[10] = 48 h, 1 µM, compound concentration 1 uM, replicate 2
[11] = 48 h, 10 µM, compound concentration 10 uM, replicate 1
[12] = 48 h, 10 µM, compound concentration 10 uM, replicate 2

## CCC(=O)OCC(=O)[C@@]1(OC(=O)CC)[C@@H](C)C[C@H]2[C@@H]3CCC4=CC(=O)C=C[C@]4(C)[C@@]3(Cl)[C@@H](O)C[C@@]21C [BECLOMETHASONE DIPROPIONATE]
[1]
  Population Apoptotic (%): 43%
  Population Fragmented Nuclei (%): 8%
  Population Healthy Nuclei (%): 75%
  Population Hoechst High Intensity Objects (%): 7%
  Population Membrane Permeable-Phenotype (%): 0%
  Population Mitochondria Different-Phenotype (%): 60%
  Population Mitotic Cells (%): 56%
  Population Normal (%): 92%
  Population Pyknosed Nuclei (%): 15%
  Population Tubulin-Different-Phenotype (%): 48%
  Total Cell Count: 388
[2]
  Population Apoptotic (%): 47%
  Population Fragmented Nuclei (%): 5%
  Population Healthy Nuclei (%): 74%
  Population Hoechst High Intensity Objects (%): 4%
  Population Mitochondria Different-Phenotype (%): 75%
  Population Mitotic Cells (%): 52%
  Population Normal (%): 95%
  Population Pyknosed Nuclei (%): 19%
  Population Tubulin-Different-Phenotype (%): 42%
  Total Cell Count: 356
[3]
  Population Apoptotic (%): 60%
  Population Fragmented Nuclei (%): 8%
  Population Healthy Nuclei (%): 66%
  Population Hoechst High Intensity Objects (%): 14%
  Population Membrane Permeable-Phenotype (%): 0%
  Population Mitochondria Different-Phenotype (%): 87%
  Population Mitotic Cells (%): 39%
  Population Normal (%): 85%
  Population Pyknosed Nuclei (%): 25%
  Population Tubulin-Different-Phenotype (%): 65%
  Total Cell Count: 236
[4]
  Population Apoptotic (%): 68%
  Population Fragmented Nuclei (%): 6%
  Population Hoechst High Intensity Objects (%): 16%
  Population Mitochondria Different-Phenotype (%): 93%
  Population Mitotic Cells (%): 31%
  Population Normal (%): 83%
  Population Pyknosed Nuclei (%): 27%
  Population Tubulin-Different-Phenotype (%): 35%
  Total Cell Count: 252
[5]
  Population Apoptotic (%): 32%
  Population Fragmented Nuclei (%): 7%
  Population Healthy Nuclei (%): 81%
  Population Hoechst High Intensity Objects (%): 4%
  Population Membrane Permeable-Phenotype (%): 0%
  Population Mitochondria Different-Phenotype (%): 40%
  Population Mitotic Cells (%): 67%
  Population Normal (%): 95%
  Population Pyknosed Nuclei (%): 11%
  Population Tubulin-Different-Phenotype (%): 31%
  Total Cell Count: 507
[6]
  Population Apoptotic (%): 43%
  Population Hoechst High Intensity Objects (%): 5%
  Population Mitochondria Different-Phenotype (%): 52%
  Population Mitotic Cells (%): 56%
  Population Normal (%): 94%
  Population Tubulin-Different-Phenotype (%): 18%
  Total Cell Count: 446
[7]
  Population Apoptotic (%): 56%
  Population Fragmented Nuclei (%): 13%
  Population Healthy Nuclei (%): 65%
  Population Hoechst High Intensity Objects (%): 11%
  Population Membrane Permeable-Phenotype (%): 0%
  Population Mitochondria Different-Phenotype (%): 89%
  Population Mitotic Cells (%): 44%
  Population Normal (%): 88%
  Population Pyknosed Nuclei (%): 21%
  Population Tubulin-Different-Phenotype (%): 73%
  Total Cell Count: 270
[8]
  Population Apoptotic (%): 62%
  Population Fragmented Nuclei (%): 5%
  Population Healthy Nuclei (%): 71%
  Population Hoechst High Intensity Objects (%): 9%
  Population Mitochondria Different-Phenotype (%): 97%
  Population Mitotic Cells (%): 37%
  Population Normal (%): 90%
  Population Pyknosed Nuclei (%): 23%
  Population Tubulin-Different-Phenotype (%): 43%
  Total Cell Count: 243
[9]
  Population Apoptotic (%): 30%
  Population Fragmented Nuclei (%): 11%
  Population Healthy Nuclei (%): 78%
  Population Hoechst High Intensity Objects (%): 4%
  Population Membrane Permeable-Phenotype (%): 0%
  Population Mitochondria Different-Phenotype (%): 28%
  Population Mitotic Cells (%): 69%
  Population Normal (%): 95%
  Population Pyknosed Nuclei (%): 9%
  Population Tubulin-Different-Phenotype (%): 18%
  Total Cell Count: 742
[10]
  Population Apoptotic (%): 31%
  Population Fragmented Nuclei (%): 12%
  Population Healthy Nuclei (%): 79%
  Population Hoechst High Intensity Objects (%): 3%
  Population Mitochondria Different-Phenotype (%): 32%
  Population Mitotic Cells (%): 68%
  Population Normal (%): 96%
  Population Pyknosed Nuclei (%): 8%
  Population Tubulin-Different-Phenotype (%): 17%
  Total Cell Count: 655
[11]
  Population Apoptotic (%): 67%
  Population Fragmented Nuclei (%): 14%
  Population Healthy Nuclei (%): 72%
  Population Hoechst High Intensity Objects (%): 5%
  Population Membrane Permeable-Phenotype (%): 0%
  Population Mitochondria Different-Phenotype (%): 72%
  Population Mitotic Cells (%): 32%
  Population Normal (%): 94%
  Population Pyknosed Nuclei (%): 13%
  Population Tubulin-Different-Phenotype (%): 43%
  Total Cell Count: 347
[12]
  Population Apoptotic (%): 65%
  Population Fragmented Nuclei (%): 12%
  Population Mitochondria Different-Phenotype (%): 90%
  Population Mitotic Cells (%): 34%
  Population Pyknosed Nuclei (%): 15%
  Population Tubulin-Different-Phenotype (%): 62%
  Total Cell Count: 283
